From PubChem
In the library only some 2.9% were active in any assay of this set; here they are far more common.
Ecoli rRNA inh – selective bacterial rRNA inhibition in E. coli. E. coli WT GFP vs humanized-ribosome RFP mutants, fluorescence, 24 h; stronger effect = lower value; DMSO median 0, no signal -100. GFP signal change (wild-type ribosome), % (test concentration not listed). 1.6% of 350,000 active. AID 720706;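 active = significant combined selectivity score with lowered wild-type GFP, culture density cut under 30%, mutant RFP and density less affected; inactive = any of these conditions unmet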
FGF22 binding – binders of recombinant human FGF22 by thermal shift | Q9HCT0 | 1.5% of 340,000 active | activity (Tm shift, normalised), % at 9.99 µM | SYPRO orange fluorescence; percent of sucrose octasulfate shift, DMSO zero;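 active = mean Tm shift, scaled 0 neutral to 100 positive control, at about 1.3% or above, every replicate too, limit read from the data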
Target sequence (Q9HCT0 whole entry, looked up): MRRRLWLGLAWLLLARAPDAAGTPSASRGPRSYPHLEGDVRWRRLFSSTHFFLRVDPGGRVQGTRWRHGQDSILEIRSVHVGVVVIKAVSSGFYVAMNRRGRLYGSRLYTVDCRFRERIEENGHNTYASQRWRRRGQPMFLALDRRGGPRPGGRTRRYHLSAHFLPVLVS
Vif inh – HIV Vif inhibition; HEK293T cells, Vif self-association by quenched fluorescence, imaging, 24 h; inhibition, % at 7.49 µM; 0.35% of 340,000 active; in the data active = inhibition above about 50%, passing the limit was not always enough
PGC1a acetyl inh – PGC1a acetylation modulation, inhibitor mode | U2OS PGC1a acetylation, AlphaScreen anti-acetyl-lysine; with virally co-expressed GCN5 acetyltransferase | inhibition, % at 15.6 µM | 0.17% of 350,000 active | AID 651687;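 active = every replicate shows inhibition of at least 40%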
Cneo AK release – causes C. neoformans cell lysis | adenylate kinase release luminescence, 4 h; normalised: neutral wells 0, clomiphene wells 100 | 0.2% of 360,000 active | lysis activity, % at 15 µM;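 active = mean lysis activity across replicates of at least 80%, whatever share of replicates individually reach that level; inactive = mean lysis activity below 80%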
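Material – Cryptococcus neoformans yeast cells · Quantity – 5 × 10^6 yeast cells/mL · Buffer or medium – YPD medium · Compound – single dose · Timing – 4 h static compound exposure, 37 °C, read 1 h post-reagent · Signal – adenylate kinase release luminescence · Read-out basis – lysis from increased AK signal · Benchmarks – Clomiphene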
PglD DTNB – blocks C. jejuni PglD acetyltransferase activity; inhibition, % at 12.5 µM; AID 602405; 0.098% of 360,000 active; purified PglD enzyme, DTNB colorimetric CoA detection; in the data active = inhibition above about 16%, passing the limit was not always enough
Large screens that a line does not name were inactive; ! = repeats disagree.

COc1ccc(C(=O)C2CCCN(Cc3ccccn3)C2)c(OC)c1 (configuration not stated)	FGF22 binding 43 (no result: PGC1a acetyl inh, Cneo AK release, PglD DTNB)
Cc1cccc(CN2CCCC(C(=O)c3cccc(OC(C)C)c3)C2)n1 (configuration not stated)	none (no result: Ecoli rRNA inh, FGF22 binding, PGC1a acetyl inh, Cneo AK release, PglD DTNB)
O=C(Cc1ccccc1)OCC(=O)c1ccc(F)cc1	Vif inh 87
Fc1ccc(CN2CC3NC(C2)C3c2ccc(Br)cc2)cc1 (configuration not stated)	none (no result: FGF22 binding, Vif inh, PGC1a acetyl inh, Cneo AK release, PglD DTNB)
C#CC1(O)C=CC2C3CCC4=CC(=O)CCC4C3CCC21CC (configuration not stated)	Ecoli rRNA inh -20
COc1ccc(CCNC2CCCCC2)cc1OC	none (no result: PGC1a acetyl inh, Cneo AK release, PglD DTNB)
COc1cccc(C(=O)C2CCCN(Cc3cccc(C)n3)C2)c1 (configuration not stated)	FGF22 binding 44 (no result: PGC1a acetyl inh, Cneo AK release, PglD DTNB)
COc1c(C)cc(C(=O)C2CCCN(C3CCOCC3)C2)cc1C (configuration not stated)	FGF22 binding 43 (no result: Ecoli rRNA inh)
COC(=O)[C@H]1[C@H](CO)[C@H]2Cn3c(cccc3=O)[C@@H]1N2C(=O)C1CCC1	none (no result: Ecoli rRNA inh, Vif inh, PGC1a acetyl inh)
CN1CCN(c2ccc([N+](=O)[O-])c(N3CCCCC3)c2)CC1	none
CC1CCCN(c2ccc(C(=O)N3CCC4(CC3)OCCO4)cc2[N+](=O)[O-])C1 (configuration not stated)	Ecoli rRNA inh -30
O=C(COC(=O)c1ccc(O)cc1)Nc1ccc(Cl)cc1C(=O)c1ccccc1	Ecoli rRNA inh -43 (no result: PGC1a acetyl inh, Cneo AK release, PglD DTNB)
CN1CCCN(c2ccc([N+](=O)[O-])nc2)CC1	Vif inh 52
O=C(Cc1cccnc1)N1CCCCN2[C@H](C1)[C@@H](c1ccc(/C=C/c3ccccc3)cc1)[C@@H]2CO	none (no result: Vif inh)
CC(=O)Nc1ccc(C(=O)OCC(=O)Nc2ccc(Cl)cc2C(=O)c2ccccc2)cc1	none (no result: Ecoli rRNA inh, FGF22 binding, PGC1a acetyl inh, Cneo AK release, PglD DTNB)
CCOC(=O)[C@@H]1[C@@H]2NC(=S)N[C@@]1(C)Oc1ccccc12	none (no result: Ecoli rRNA inh, Vif inh)
COC(=O)C[C@@H]1CC[C@H]2NC[C@@H](O)COC[C@@H]2O1	none (no result: Vif inh)
C[C@@H]1CN([C@H](C)CO)C(=O)CCCn2nncc2CO[C@H]1CN(C)C(=O)Oc1ccc2ccccc2c1	FGF22 binding 43!
CN(Cc1cccc(-c2cccnc2)c1)C(=O)Oc1ccc([N+](=O)[O-])cc1	none (no result: Vif inh, PGC1a acetyl inh, Cneo AK release, PglD DTNB)
O=C1CN=C(c2ccccc2)c2oc3ccc(Br)cc3c2N1	none (no result: Ecoli rRNA inh, FGF22 binding, PGC1a acetyl inh, Cneo AK release, PglD DTNB)
COc1c(C)cc(C(=O)C2CCCN(Cc3cccc(C)n3)C2)cc1C (configuration not stated)	FGF22 binding 44 (no result: PGC1a acetyl inh, Cneo AK release, PglD DTNB)
Cc1nn(Cc2ccccc2)c(C)c1C(=O)OCC(=O)Nc1cc(S(C)(=O)=O)ccc1Cl	FGF22 binding 43 (no result: Cneo AK release, PglD DTNB)
O=C(Cc1ccccc1)OCC(=O)c1ccccc1	none
O=P(O)(O)CN1CCNCCN(CP(=O)(O)O)CCNCC1	FGF22 binding 43 (no result: Cneo AK release, PglD DTNB)
COc1cc2c(C(=O)O)c(C)n(C)c2cc1Br	FGF22 binding 43 (no result: Cneo AK release, PglD DTNB)
COc1cccc(OC)c1C1=NCC(=O)Nc2c1oc1ccc(Br)cc21	Ecoli rRNA inh -28
CN1CCc2nc3ccc(F)cc3c(C(N)=O)c2C1	Vif inh 60 (no result: Ecoli rRNA inh, FGF22 binding)
Cc1ccccc1-c1ccc([C@@H]2[C@H](CO)N3CCCCN(C(=O)Cc4ccccn4)C[C@@H]23)cc1	none (no result: Vif inh, PGC1a acetyl inh)
COc1ccc(CCNC2(C#N)CCCCC2)cc1OC	PGC1a acetyl inh 84
Cc1nn(Cc2ccccc2Cl)c(C)c1C(=O)OCC(=O)NC1CCS(=O)(=O)C1 (configuration not stated)	none (no result: Ecoli rRNA inh, FGF22 binding, PGC1a acetyl inh, Cneo AK release, PglD DTNB)
COc1ccc2cc(C(=O)C3CCCN(C4CCOCC4)C3)ccc2c1 (configuration not stated)	none
Cc1nc(-c2cccc(CN(C)C(=O)Oc3ccc([N+](=O)[O-])cc3)c2)no1	Ecoli rRNA inh -19 (no result: Vif inh, PGC1a acetyl inh, Cneo AK release, PglD DTNB)
Cc1nn(Cc2ccccc2)c(C)c1C(=O)OCC(=O)Nc1cccc(S(N)(=O)=O)c1	Ecoli rRNA inh -22 (no result: PGC1a acetyl inh, Cneo AK release, PglD DTNB)
COc1c(C)cc(C(=O)C2CCCN(Cc3cccc(O)c3)C2)cc1C (configuration not stated)	none (no result: PGC1a acetyl inh)
COc1ccc(SCC2CN(C)CCC2c2ccc(F)cc2)cc1 (configuration not stated)	Ecoli rRNA inh -33 (no result: PGC1a acetyl inh, Cneo AK release, PglD DTNB)
